ChEMBL document CHEMBL1833943, “Synthesis and structure-activity relationships of varied ether linker analogues of the antitubercular drug (6S)-2-nitro-6-{[4-(trifluoromethoxy)benzyl]oxy}-6,7-dihydro-5h-imidazo[2,1-b][1,3]oxazine (PA-824)” (J Med Chem, 2011)
≈ marks a conversion by molar mass, not a printed value.

How the values were obtained:
[1] = tested on: Mycobacterium tuberculosis; assay: Antituberculosis activity against Mycobacterium tuberculosis H37Rv under aerobic conditions by microplate alamar blue assay; assay type: functional
[2] = tested on: Mycobacterium tuberculosis; assay: Antituberculosis activity against Mycobacterium tuberculosis H37Rv under anaerobic conditions by fluorescence based low-oxygen-recovery assay; assay type: functional
[3] = Aqueous solubility of the compound in water at pH 7 by HPLC analysis; assay type: physicochemical
Summary of the method: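 Solubility measured in water at pH 7 and 20 °C, quantified by HPLC.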

| SMILES | MIC [1] | MIC [2] | solubility [3] |
| --- | --- | --- | --- |
| O=[N+]([O-])c1cn2c(n1)OC[C@@H](OCCCC#Cc1ccc(-c3ccc(F)cc3)cc1)C2 | 0.07 µM (≈ 0.0295 µg/mL) | 1.6 µM (≈ 0.674 µg/mL) | – |
| O=[N+]([O-])c1cn2c(n1)OC[C@@H](OCCCC#Cc1ccc(-c3ccc(C(F)(F)F)cc3)cc1)C2 | 0.085 µM (≈ 0.0401 µg/mL) | > 128 µM | – |
| O=[N+]([O-])c1cn2c(n1)OC[C@@H](OCCCC#Cc1ccc(-c3ccc(C(F)(F)F)nc3)cc1)C2 | 0.11 µM (≈ 0.052 µg/mL) | 63 µM (≈ 29.8 µg/mL) | – |
| O=[N+]([O-])c1cn2c(n1)OC[C@@H](OCCCC#Cc1ccc(-c3ccc(OC(F)F)cc3)cc1)C2 | 0.035 µM (≈ 0.0164 µg/mL) | 39 µM (≈ 18.3 µg/mL) | – |
| O=[N+]([O-])c1cn2c(n1)OC[C@@H](Oc1cc(-c3ccc(C(F)(F)F)nc3)ncn1)C2 | 3 µM (≈ 1.22 µg/mL) | 62 µM (≈ 25.3 µg/mL) | – |
| O=[N+]([O-])c1cn2c(n1)OC[C@@H](Oc1ccc(-c3ccc(F)cc3)cn1)C2 | 0.37 µM (≈ 0.132 µg/mL) | 15 µM (≈ 5.34 µg/mL) | – |
| O=[N+]([O-])c1cn2c(n1)OC[C@@H](Oc1ccc(-c3ccc(C(F)(F)F)cc3)cn1)C2 | 0.1 µM (≈ 0.0406 µg/mL) | 12 µM (≈ 4.88 µg/mL) | – |
| O=[N+]([O-])c1cn2c(n1)OC[C@@H](Oc1ccc(-c3ccc(C(F)(F)F)nc3)cn1)C2 | 0.42 µM (≈ 0.171 µg/mL) | 14 µM (≈ 5.7 µg/mL) | – |
| O=[N+]([O-])c1cn2c(n1)OC[C@@H](Oc1ccc(-c3ccc(OC(F)(F)F)cc3)nc1)C2 | 0.14 µM (≈ 0.0591 µg/mL) | 1.5 µM (≈ 0.633 µg/mL) | 0.27 µg/mL (≈ 0.639 µM) |
| O=[N+]([O-])c1cn2c(n1)OC[C@@H](Oc1ccc(-c3ccc(F)cc3)nc1)C2 | 0.5 µM (≈ 0.178 µg/mL) | 5.6 µM (≈ 2 µg/mL) | – |
| O=[N+]([O-])c1cn2c(n1)OC[C@@H](Oc1ccc(-c3ccc(C(F)(F)F)cc3)nc1)C2 | 0.78 µM (≈ 0.317 µg/mL) | 1.2 µM (≈ 0.488 µg/mL) | – |
| O=[N+]([O-])c1cn2c(n1)OC[C@@H](Oc1ccc(-c3ccc(C(F)(F)F)nc3)nc1)C2 | 0.45 µM (≈ 0.183 µg/mL) | 17 µM (≈ 6.92 µg/mL) | – |
| O=[N+]([O-])c1cn2c(n1)OC[C@@H](Oc1ncc(-c3ccc(F)cc3)cn1)C2 | 1.6 µM (≈ 0.572 µg/mL) | 7.4 µM (≈ 2.64 µg/mL) | – |
| O=[N+]([O-])c1cn2c(n1)OC[C@@H](Oc1ncc(-c3ccc(C(F)(F)F)cc3)cn1)C2 | 0.21 µM (≈ 0.0855 µg/mL) | 3 µM (≈ 1.22 µg/mL) | – |
| O=[N+]([O-])c1cn2c(n1)OC[C@@H](Oc1ncc(-c3ccc(C(F)(F)F)nc3)cn1)C2 | 1.3 µM (≈ 0.531 µg/mL) | 17 µM (≈ 6.94 µg/mL) | – |
| CC(O[C@@H]1COc2nc([N+](=O)[O-])cn2C1)c1ccc(-c2ccc(F)cc2)cc1 (stereo partly drawn) | 0.22 µM (≈ 0.0843 µg/mL) | 1.3 µM (≈ 0.498 µg/mL) | – |
| CC(O[C@@H]1COc2nc([N+](=O)[O-])cn2C1)c1ccc(-c2ccc(C(F)(F)F)cc2)cc1 (stereo partly drawn) | 0.18 µM (≈ 0.078 µg/mL) | 2.2 µM (≈ 0.953 µg/mL) | – |
| CC(O[C@@H]1COc2nc([N+](=O)[O-])cn2C1)c1ccc(-c2ccc(C(F)(F)F)nc2)cc1 (stereo partly drawn) | 0.39 µM (≈ 0.169 µg/mL) | 4.3 µM (≈ 1.87 µg/mL) | – |

| SMILES | MIC [1] | MIC [2] | solubility [3] |
| --- | --- | --- | --- |
| O=[N+]([O-])c1cn2c(n1)OC[C@@H](Oc1ccc(-c3ccc(F)cc3)cc1)C2 | 0.31 µM (≈ 0.11 µg/mL) | 1.2 µM (≈ 0.426 µg/mL) | – |
| O=[N+]([O-])c1cn2c(n1)OC[C@@H](Oc1ccc(-c3ccc(C(F)(F)F)cc3)cc1)C2 | 0.39 µM (≈ 0.158 µg/mL) | > 128 µM | – |
| O=[N+]([O-])c1cn2c(n1)OC[C@@H](Oc1ccc(-c3ccc(C(F)(F)F)nc3)cc1)C2 | 0.51 µM (≈ 0.207 µg/mL) | 4.1 µM (≈ 1.67 µg/mL) | – |
| O=[N+]([O-])c1cn2c(n1)OC[C@@H](Oc1cccc(-c3ccc(OC(F)(F)F)cc3)n1)C2 | 0.24 µM (≈ 0.101 µg/mL) | 3.3 µM (≈ 1.39 µg/mL) | 0.12 µg/mL (≈ 0.284 µM) |
| O=[N+]([O-])c1cn2c(n1)OC[C@@H](Oc1cccc(-c3ccc(F)cc3)n1)C2 | 3.2 µM (≈ 1.14 µg/mL) | 27 µM (≈ 9.62 µg/mL) | – |
| O=[N+]([O-])c1cn2c(n1)OC[C@@H](Oc1cccc(-c3ccc(C(F)(F)F)cc3)n1)C2 | 0.55 µM (≈ 0.223 µg/mL) | 35 µM (≈ 14.2 µg/mL) | – |
| O=[N+]([O-])c1cn2c(n1)OC[C@@H](Oc1cccc(-c3ccc(C(F)(F)F)nc3)n1)C2 | 5.7 µM (≈ 2.32 µg/mL) | > 128 µM | – |
| O=[N+]([O-])c1cn2c(n1)OC[C@@H](Oc1cccc(-c3ccc(OC(F)F)cc3)n1)C2 | 0.52 µM (≈ 0.21 µg/mL) | 4.4 µM (≈ 1.78 µg/mL) | – |
| O=[N+]([O-])c1cn2c(n1)OC[C@@H](Oc1ccnc(-c3ccc(OC(F)(F)F)cc3)c1)C2 | 0.3 µM (≈ 0.127 µg/mL) | 2.6 µM (≈ 1.1 µg/mL) | 0.53 µg/mL (≈ 1.25 µM) |
| O=[N+]([O-])c1cn2c(n1)OC[C@@H](Oc1ccnc(-c3ccc(F)cc3)c1)C2 | 0.67 µM (≈ 0.239 µg/mL) | 8.5 µM (≈ 3.03 µg/mL) | – |
| O=[N+]([O-])c1cn2c(n1)OC[C@@H](Oc1ccnc(-c3ccc(C(F)(F)F)cc3)c1)C2 | 0.65 µM (≈ 0.264 µg/mL) | > 128 µM | – |
| O=[N+]([O-])c1cn2c(n1)OC[C@@H](Oc1ccnc(-c3ccc(C(F)(F)F)nc3)c1)C2 | 14 µM (≈ 5.7 µg/mL) | > 128 µM | – |
| O=[N+]([O-])c1cn2c(n1)OC[C@@H](Oc1cc(-c3ccc(F)cc3)ccn1)C2 | 5.2 µM (≈ 1.85 µg/mL) | 28 µM (≈ 9.98 µg/mL) | – |
| O=[N+]([O-])c1cn2c(n1)OC[C@@H](Oc1cc(-c3ccc(C(F)(F)F)cc3)ccn1)C2 | 0.88 µM (≈ 0.358 µg/mL) | 32 µM (≈ 13 µg/mL) | – |
| O=[N+]([O-])c1cn2c(n1)OC[C@@H](Oc1cc(-c3ccc(C(F)(F)F)nc3)ccn1)C2 | 3 µM (≈ 1.22 µg/mL) | 27 µM (≈ 11 µg/mL) | – |
| O=[N+]([O-])c1cn2c(n1)OC[C@@H](Oc1cc(-c3ccc(F)cc3)ncn1)C2 | 0.99 µM (≈ 0.354 µg/mL) | 15 µM (≈ 5.36 µg/mL) | – |
| O=[N+]([O-])c1cn2c(n1)OC[C@@H](Oc1cc(-c3ccc(C(F)(F)F)cc3)ncn1)C2 | 0.8 µM (≈ 0.326 µg/mL) | 17 µM (≈ 6.92 µg/mL) | – |
